# Results as given in PubChem BioAssay.
# Calls of active or inactive are those of the source.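 How the source made its calls, unless noted: active means mean duplicate potentiation above the buffer control mean plus 5 SD of buffer wells; inactive means the rest.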
# Columns and labels:
# [1] = nonspecific flux increase, KCNQ1-free cells – parental CHO cells, counter-screen for KCNQ1 potentiator project (AID 493006;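 active means duplicate-averaged activation above buffer control mean plus 5 SD of those controls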;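 on activation: fluorescence ratio of max minus min over baseline after K+ and Tl+ depolarization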); settings: parental CHO-K1 cells, FluxOR thallium flux, at 10 µM; active compounds read high
# How it was run: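 Material: untransfected host CHO-K1 cells with FluxOR thallium dye. Timing: overnight 37 °C plating, 90 min RT dye, 20 min compound. Detection: kinetic FluxOR fluorescence, 10 s baseline, 110 s after stimulus. Read-out basis: max-minus-min fluorescence over baseline, percent of buffer-to-R-L3 span. Replicates: duplicate wells per compound, percent values averaged.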
# [2] = biological target: Potassium voltage-gated channel subfamily KQT member 1 (Homo sapiens) (UniProt P51787); assay: enhancement of KCNQ1 channel thallium flux – FluxOR thallium flux, CHO cells, duplicates, confirmation (AID 493007;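 active means potentiation averaged over duplicate wells exceeding buffer-only control mean by more than 3 SD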;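 on outcome: cells depolarized by a potassium plus thallium sulfate stimulus after compound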); settings: KCNQ1 cell line, FluxOR thallium flux fluorescence, at 10 µM; active compounds read high, % of reference activator effect, buffer zero
# How it was run: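 Test system – KCNQ1-expressing CHO cell line · Incubation – FluxOR dye loading 90 min, compound exposure 20 min, room temperature · Detection – FluxOR Tl+ flux fluorescence, 10 s baseline plus 110 s recording · Controls – buffer-only wells as 0% and R-L3 activator as 100%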
# [3] = biological target: Potassium voltage-gated channel subfamily KQT member 2 (Rattus norvegicus) (UniProt O88943); assay: KCNQ2 thallium flux enhancement – KCNQ2-CHO-K1 cells, selectivity assay for KCNQ1 potentiator project (AID 493009); settings: FluxOR thallium flux fluorescence, at 10 µM; active compounds read high, scaled: buffer 0, activator control 100;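 further: assay conditions were tuned for KCNQ1 rather than KCNQ2 modulators; signal is max minus min fluorescence divided by baseline after thallium stimulus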
# [4] = biological target: Potassium voltage-gated channel subfamily KQT member 1 (Homo sapiens) (UniProt P51787); assay: KCNQ1 activators by electrophysiology – IonWorks patch clamp, KCNQ1-CHO cells, orthogonal assay for KCNQ1 potentiator project, confirmation (AID 493184;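 active means current rise at least 3 SD above the untreated control mean in each of two repeat wells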); settings: automated patch clamp current, at 10 µM; active compounds read high
# How it was run: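 Read-out: Percent current increase versus pre-compound level | Assay system: CHO cells carrying KCNQ1 | Measured by: Automated perforated-patch electrophysiology | Medium: External bath solution at pH 7.4 | Dosing: One dose, 10 µM final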
# Chain of Potassium voltage-gated channel subfamily KQT member 1 (Homo sapiens) (P51787 whole entry, looked up): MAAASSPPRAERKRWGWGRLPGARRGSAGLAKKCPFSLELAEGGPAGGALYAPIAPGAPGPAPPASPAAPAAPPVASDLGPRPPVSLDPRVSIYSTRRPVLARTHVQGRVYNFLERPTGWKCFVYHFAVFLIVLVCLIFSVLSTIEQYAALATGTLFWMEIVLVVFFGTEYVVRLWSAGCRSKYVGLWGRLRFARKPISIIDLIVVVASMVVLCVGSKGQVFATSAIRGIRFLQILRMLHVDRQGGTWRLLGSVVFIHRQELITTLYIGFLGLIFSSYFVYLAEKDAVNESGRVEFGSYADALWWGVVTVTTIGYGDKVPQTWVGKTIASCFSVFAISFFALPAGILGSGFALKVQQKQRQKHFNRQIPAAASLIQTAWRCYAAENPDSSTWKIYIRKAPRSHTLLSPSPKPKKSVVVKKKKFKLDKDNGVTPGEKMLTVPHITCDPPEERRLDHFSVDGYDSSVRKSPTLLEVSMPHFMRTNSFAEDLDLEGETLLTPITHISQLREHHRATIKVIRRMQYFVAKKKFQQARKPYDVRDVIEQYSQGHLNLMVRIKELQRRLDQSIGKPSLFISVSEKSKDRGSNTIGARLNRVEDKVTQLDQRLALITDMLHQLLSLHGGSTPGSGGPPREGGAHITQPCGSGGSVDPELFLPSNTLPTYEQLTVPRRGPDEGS
# Chain of Potassium voltage-gated channel subfamily KQT member 2 (Rattus norvegicus) (O88943 whole entry, looked up): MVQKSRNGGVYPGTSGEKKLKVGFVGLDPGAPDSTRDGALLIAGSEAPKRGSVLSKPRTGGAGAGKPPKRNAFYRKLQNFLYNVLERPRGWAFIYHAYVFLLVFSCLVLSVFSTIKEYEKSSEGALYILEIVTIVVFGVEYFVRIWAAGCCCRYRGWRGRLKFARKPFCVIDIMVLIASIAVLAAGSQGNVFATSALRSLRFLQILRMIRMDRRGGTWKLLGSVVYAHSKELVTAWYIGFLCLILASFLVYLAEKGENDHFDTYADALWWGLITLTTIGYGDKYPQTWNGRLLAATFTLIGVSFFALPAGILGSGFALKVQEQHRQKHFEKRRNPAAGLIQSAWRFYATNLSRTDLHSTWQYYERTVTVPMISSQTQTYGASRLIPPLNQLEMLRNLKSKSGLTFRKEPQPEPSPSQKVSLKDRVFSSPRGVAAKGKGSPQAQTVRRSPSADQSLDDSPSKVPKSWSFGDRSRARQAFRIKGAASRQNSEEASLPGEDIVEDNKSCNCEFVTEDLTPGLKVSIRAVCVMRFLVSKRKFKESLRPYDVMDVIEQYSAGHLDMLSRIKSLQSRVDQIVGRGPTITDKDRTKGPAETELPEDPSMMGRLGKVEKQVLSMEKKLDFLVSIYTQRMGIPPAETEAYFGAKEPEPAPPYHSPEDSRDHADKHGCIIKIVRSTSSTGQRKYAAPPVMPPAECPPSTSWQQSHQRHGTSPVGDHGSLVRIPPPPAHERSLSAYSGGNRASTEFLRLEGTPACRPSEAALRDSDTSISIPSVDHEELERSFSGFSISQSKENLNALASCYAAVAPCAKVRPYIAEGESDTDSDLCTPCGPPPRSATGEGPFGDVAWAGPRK
Compound,outcome [1],potentiation [2],outcome [3],outcome [4],outcome [2],activation [1],potentiation [3]
O=C(NC(=S)Nc1ccc(N2CCOCC2)c(Cl)c1)c1sc2ccccc2c1Cl,inactive,35.5% (active),inactive,inactive,–,–,–
Cc1ccc2nc(SCC(=O)N3CCN(C(=O)c4ccco4)CC3)[nH]c2c1,inactive,–,inactive,inactive,inactive,–,–
C/C(=C/CCC(C)[C@H]1CC[C@@]2(C)C3=C(CC[C@]12C)[C@@]1(C)CCC(=O)C(C)(C)[C@@H]1CC3)C(=O)O (stereo not given in full),–,298% (active),–,inactive,–,829% (active),680% (active)
COc1cc(CN2CCN(c3cccc(Cl)c3)CC2)cc(OC)c1OC,inactive,–,inactive,inactive,inactive,–,–
CC(C)CC(=O)NC(=S)Nc1nc(-c2cccc3ccccc23)cs1,inactive,60% (active),–,inactive,–,–,156% (active)
Cc1ccc(C)c(NC(=S)NNC(=O)c2cc3c(s2)CCC(C)C3)c1 (stereo not given),–,48.5% (active),–,inactive,–,192% (active),237% (active)
Cc1cccc(C(=O)NNC(=O)C(=O)NC(C)(C)C)c1,–,30.5% (active),–,inactive,–,159% (active),146% (active)
O=c1c2ccc(Cl)cc2nc(-c2cccc(C(F)(F)F)c2)n1O,–,230% (active),–,inactive,–,722% (active),756% (active)
COc1cccc2sc(Nc3nnc(-c4cccs4)o3)nc12,–,250% (active),–,inactive,–,396% (active),424% (active)
COc1ccc(-n2cc(-c3ccccc3)c3c(=S)nc[nH]c32)cc1,–,38% (active),–,inactive,–,137% (active),172% (active)
Cc1ccc(NC(=S)N2CCC(N(C)CC3CCCO3)CC2)cc1 (stereo not given),inactive,19.5% (active),inactive,inactive,–,–,–
Cc1ccc(C(C)C)c(OCc2n[nH]c(=S)o2)c1,–,27% (active),–,inactive,–,154% (active),160% (active)
CCOC(=O)Cc1csc(NC(=S)NC(=O)c2ccccc2C)n1,–,45.5% (active),–,inactive,–,201% (active),200% (active)
Cc1ccc(Sc2ccc(CN3CCCC3)cc2[N+](=O)[O-])cc1,inactive,–,inactive,inactive,inactive,–,–
S=c1[nH]c2ccc(Cl)cc2s1,–,228% (active),–,inactive,–,614% (active),526% (active)
COc1ccc(N/C=C/C(=O)c2cc(OC)c(OC)c(OC)c2)cc1,–,188% (active),–,inactive,–,366% (active),365% (active)
CCSc1nc(=S)cc(C)[nH]1,–,172% (active),–,inactive,–,340% (active),388% (active)
Oc1c(Br)cc(Br)cc1C=Nc1ccc2c(c1)OCO2,–,–,inactive,inactive,inactive,172% (active),–
COc1ccc(CCNC(=O)CC(=O)N/N=C/c2ccc(Br)cc2)cc1OC,inactive,–,inactive,inactive,inactive,–,–
COc1ccccc1-n1cnc2cc(NCc3ccco3)ccc21,inactive,34.5% (active),inactive,inactive,–,–,–

Compound,outcome [1],potentiation [2],outcome [3],outcome [4],outcome [2],activation [1],potentiation [3]
O=C(C1=C(O)C(=O)N(CC2CCCO2)C1c1ccc(Cl)cc1Cl)c1ccco1 (stereo not given),inactive,–,inactive,inactive,inactive,–,–
COc1ccc(CC(=O)c2ccccc2C(=O)O)cc1,inactive,–,inactive,inactive,inactive,–,–
COc1ccc(/C=C2\SC(=Nc3ccccc3OC)NC2=O)cc1,inactive,–,inactive,inactive,inactive,–,–
CCCn1c(SCN2C(=O)c3ccccc3C2=O)nc2cc(Cl)ccc2c1=O,–,39.5% (active),–,inactive,–,179% (active),196% (active)
CCC1CCCCN1C(=S)NC(=O)c1cccs1 (stereo not given),–,216% (active),–,inactive,–,470% (active),493% (active)
CCOC(=O)/C(=C\c1cccnc1)C(=O)c1cc(C(C)=O)c(Nc2ccccc2)s1,inactive,–,inactive,inactive,inactive,–,–
Cc1ccc(C(=O)CC(=O)c2cc(Cl)ccc2O)cc1,–,42.5% (active),–,inactive,–,150% (active),152% (active)
CCCN(Cc1ccccc1)C(=S)NC(=O)c1ccccc1[N+](=O)[O-],–,177% (active),–,inactive,–,430% (active),452% (active)
Cc1ccc(SCC2(O)CCN(S(=O)(=O)c3ccc(Cl)cc3)CC2)cc1,inactive,–,inactive,inactive,inactive,–,–
COc1ccc(CN(C)C(=O)c2cccc(NS(=O)(=O)c3ccccc3)c2)cc1F,inactive,–,inactive,inactive,inactive,–,–
O=C(NC(=S)N1CCCCCC1)c1ccccc1,inactive,–,inactive,inactive,inactive,–,–
CC(/C=N/n1c(C2CCCCC2)n[nH]c1=S)=C\c1ccccc1,inactive,270% (active),–,inactive,–,–,423% (active)
O=C1c2ccccc2NC(c2ccc(-c3cccc(Cl)c3)o2)N1O (stereo not given),inactive,–,inactive,inactive,inactive,–,–
CCOc1ccc(N2CC(C(=O)Nc3cc(Cl)ccc3-n3cncn3)CC2=O)cc1 (stereo not given),inactive,–,inactive,inactive,inactive,–,–
COc1ccc2nc(N3C(=O)/C(=C/c4ccccc4)NC3=S)sc2c1,–,204% (active),–,inactive,–,380% (active),486% (active)
CCC(O)(CC)C(=O)NN(C(=O)CCl)c1ccccc1,inactive,–,inactive,inactive,inactive,–,–
CC(C)N(Cc1ccccc1)C(=S)NC(=O)C1(C)CC1(Cl)Cl (stereo not given),–,138% (active),–,inactive,–,357% (active),354% (active)
CCc1ccc(NC(=O)CSc2nc3ccsc3c(=O)n2CCC(=O)O)cc1,–,33% (active),–,inactive,–,148% (active),172% (active)
O=C(NC(=S)Nc1ccccc1N1CCOCC1)c1ccc(-c2ccccc2F)o1,–,51.5% (active),–,inactive,–,147% (active),182% (active)
Cc1ccc(Cn2ncc3c(NN)ncnc32)cc1,inactive,–,inactive,inactive,inactive,–,–

Compound,outcome [1],potentiation [2],outcome [3],outcome [4],outcome [2],activation [1],potentiation [3]
COC(=O)c1sccc1NC(=S)NCc1ccc(Cl)cc1,–,62.5% (active),inactive,inactive,–,144% (active),–
Cc1ncc(CN2CCC(CO)(CCc3ccccc3)CC2)s1,inactive,–,inactive,inactive,inactive,–,–
COCCN(CCOC)Cc1cc(=O)oc2cc3c(cc12)CCC3,–,45.5% (active),inactive,inactive,–,145% (active),–
Cc1ccc2nc3c(cc(C(=O)NCC4CCCO4)c(=N)n3C3CCCC3)c(=O)n2c1 (stereo not given),inactive,–,inactive,inactive,inactive,–,–
CC1(C)Cc2c(sc(/N=C/N3CCCCCC3)c2C#N)C(C)(C)N1,inactive,–,inactive,inactive,inactive,–,–
COc1ccc(CCC(=O)NCCOc2ccc(C)cc2)cc1,inactive,–,inactive,inactive,inactive,–,–
CC1CCCCN1C(=S)NC(=O)c1cccs1 (stereo not given),inactive,–,inactive,inactive,inactive,–,–
CC(C(=O)O)n1c2ccccc2c2cn[nH]c(=O)c21 (stereo not given),inactive,–,inactive,inactive,inactive,–,–
CCOc1ccccc1NC(=O)C(=O)CC(=O)c1ccc(OC)cc1,–,64.5% (active),–,inactive,–,164% (active),216% (active)
CCC1CCCCN1C(=S)NC(=O)c1cccc([N+](=O)[O-])c1 (stereo not given),–,57% (active),–,inactive,–,232% (active),284% (active)
O=C(c1ccccn1)c1ncc(C(F)(F)F)cc1Cl,inactive,–,inactive,inactive,inactive,–,–
CCC(Oc1ccc(Cl)cc1)C(=O)N1CC(=O)Nc2ccccc21 (stereo not given),inactive,–,inactive,inactive,inactive,–,–
COc1ccc(N(Cc2ccccc2)S(=O)(=O)c2cccc(C(=O)O)c2)cc1,inactive,–,inactive,inactive,inactive,–,–
CC1(C)Cc2c(sc3[nH]c(=S)n(Cc4ccccc4)c(=O)c23)CO1,–,63% (active),–,inactive,–,191% (active),198% (active)
CC(=O)NC(NC(C)=O)c1ccc(N(C)C)cc1,inactive,–,inactive,inactive,inactive,–,–
CC(=O)Nc1cccc(/C(C)=N/NC(=O)c2ccc(Cl)cc2Cl)c1,inactive,–,inactive,inactive,inactive,–,–
C/C(=N\NC(=O)C(C)Sc1ccccc1)c1ccc([N+](=O)[O-])cc1 (stereo not given),inactive,–,inactive,inactive,inactive,–,–
Cc1nn(CC(=O)NC(C)c2ccccc2)c(=O)c2ccccc12 (stereo not given),–,85.5% (active),–,inactive,–,150% (active),172% (active)
COc1ccc2oc(C(=O)OCC(=O)N3CC(C)OC(C)C3)c(C)c2c1 (stereo not given),inactive,–,inactive,inactive,inactive,–,–
Cc1ccc2nc(N3CCN(Cc4ccc(F)cc4)C3=O)c(C)cc2c1,inactive,–,inactive,inactive,inactive,–,–
